Assay results from publication PMC10413833 (ACS Omega, 2023).
Values after ≈ are worked out from the molar mass of the structure shown.

Columns and labels:
[1] = comparison value for vancomycin ref 18, 19; cited from earlier work
MRSA1 [2] = assay: In vivo antibacterial activity, survival of MRSA1 infected mice; set-up: species or system BALB/c mice; conditions: for survival (%): final survival rate after 7 days
Procedure, shortened: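 Female BALB/c mice (6–8 weeks, 18-22 g) were housed under SPF conditions. They were infected via the tail vein with 0.1 mL of a Columbia broth culture of clinical MRSA1 diluted to OD600 1.5. One hour later, test compound or vancomycin was given IV at 2.5, 10 or 40 mg/kg; an untreated model group was included. Deaths were recorded daily for 7 days to build survival curves. Tissues were examined by H&E histology.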

MRSA3 = assay: In vitro antibacterial activity; assay type: cell-based; conditions: Staphylococcus aureus
MRSA5 = assay: In vitro antibacterial activity; assay type: cell-based; conditions: Staphylococcus aureus
MRSA4 = assay: In vitro antibacterial activity; assay type: cell-based; conditions: Staphylococcus aureus
MRSA2 = assay: In vitro antibacterial activity; assay type: cell-based, Staphylococcus aureus
MRSA1 [3] = assay: In vitro antibacterial activity; assay type: cell-based; conditions: Staphylococcus aureus

CN[C@H](CC(C)C)C(=O)N[C@H]1C(=O)N[C@@H](CC(N)=O)C(=O)N[C@H]2C(=O)N[C@H]3C(=O)N[C@H](C(=O)N[C@H](C(=O)O)c4cc(O)cc(O)c4-c4cc3ccc4O)[C@H](O)c3ccc(c(Cl)c3)Oc3cc2cc(c3O[C@@H]2O[C@H](CO)[C@@H](O)[C@H](O)[C@H]2O[C@H]2C[C@](C)(N)[C@H](O)[C@H](C)O2)Oc2ccc(cc2Cl)[C@H]1O [vancomycin]
half-life (T1/2) [1]: 4.3 ± 1.9 h | survival (%) (MRSA1 [2]; 2.5 mg/kg (low-dose)): 0% | number of mice surviving (MRSA1 [2]; 2.5 mg/kg via tail vein, day1, 6 mice): 3 | number of mice surviving (MRSA1 [2]; 2.5 mg/kg via tail vein, day2, 6 mice): 2 | number of mice surviving (MRSA1 [2]; 2.5 mg/kg via tail vein, day3, 6 mice): 2 | number of mice surviving (MRSA1 [2]; 2.5 mg/kg via tail vein, day4, 6 mice): 2 | number of mice surviving (MRSA1 [2]; 2.5 mg/kg via tail vein, day5, 6 mice): 1 | number of mice surviving (MRSA1 [2]; 2.5 mg/kg via tail vein, day6, 6 mice): 1 | number of mice surviving (MRSA1 [2]; 2.5 mg/kg via tail vein, day7, 6 mice): 0 | survival (%) (MRSA1 [2]; 10 mg/kg (medium-dose)): 16.7% | number of mice surviving (MRSA1 [2]; 10 mg/kg via tail vein, day1, 6 mice): 6 | number of mice surviving (MRSA1 [2]; 10 mg/kg via tail vein, day2, 6 mice): 5 | number of mice surviving (MRSA1 [2]; 10 mg/kg via tail vein, day3, 6 mice): 2 | number of mice surviving (MRSA1 [2]; 10 mg/kg via tail vein, day4, 6 mice): 2 | number of mice surviving (MRSA1 [2]; 10 mg/kg via tail vein, day5, 6 mice): 2 | number of mice surviving (MRSA1 [2]; 10 mg/kg via tail vein, day6, 6 mice): 1 | number of mice surviving (MRSA1 [2]; 10 mg/kg via tail vein, day7, 6 mice): 1 | survival (%) (MRSA1 [2]; 40 mg/kg (high-dose)): 33.3% | number of mice surviving (MRSA1 [2]; 40 mg/kg via tail vein, day1, 6 mice): 5 | number of mice surviving (MRSA1 [2]; 40 mg/kg via tail vein, day2, 6 mice): 5 | number of mice surviving (MRSA1 [2]; 40 mg/kg via tail vein, day3, 6 mice): 5 | number of mice surviving (MRSA1 [2]; 40 mg/kg via tail vein, day4, 6 mice): 4 | number of mice surviving (MRSA1 [2]; 40 mg/kg via tail vein, day5, 6 mice): 2 | number of mice surviving (MRSA1 [2]; 40 mg/kg via tail vein, day6, 6 mice): 2 | number of mice surviving (MRSA1 [2]; 40 mg/kg via tail vein, day7, 6 mice): 2 | ED50 (MRSA1 [2]; Mus musculus): 59.7 mg/kg | kidney infection, H&E staining (MRSA1 [2]; high-dose (40 mg/kg)): severe kidney infection | kidney infection, H&E staining (MRSA1 [2]; low-dose (2.5 mg/kg)): severe kidney infection | kidney infection, H&E staining (MRSA1 [2]; medium-dose (10 mg/kg)): severe kidney infection | MIC (MRSA3): 512 µg/mL (≈ 353 µM) | MIC (MRSA5): 256 µg/mL (≈ 177 µM) | MIC (MRSA4): 256 µg/mL (≈ 177 µM) | MIC (MRSA2; Staphylococcus aureus): > 512 µg/mL | MIC (MRSA2; clinical isolate MRSA2): >512 µg/mL | MIC (MRSA1 [3]): 256 µg/mL (≈ 177 µM)
